# Measurements taken from article PMC9061760 (RSC Advances, 2019).
# Where “and” joins values, the source holds several entries; their conditions need not be identical. Equal values may be shown once.
# Assays:
# [1] = Steady state UV/Vis absorption; type: physicochemical; settings: for ε 355 (extinction coefficient): 355 nm
# Laser flash photolysis = type: physicochemical; settings: excitation 355 nm, 30 mJ, 0.4 mM in 5× PBS buffer, pH 7
# Summary of the method: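 Transient absorption after a single 355 nm pulse (third harmonic) from a Nd:YAG laser at 30 mJ pulse energy. Test compound at 0.4 mM in 5× PBS buffer, pH 7, in a 1 cm × 1 cm cuvette. The kinetic trace of the transient species, assigned to the nitronate, was followed over time to obtain its decay.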
Structure (SMILES),ε 355 (extinction coefficient) [1] [M⁻¹ cm⁻¹],time constant of nitronate decay observed at 430 nm (Laser flash photolysis),λmax (additional absorption band) [1] [nm],extinction coefficient at λmax ([1]; at 365 nm)
"N[C@@H](CC(=O)O)C(=O)OC(C(=O)O)c1ccccc1[N+](=O)[O-].O=C(O)C(F)(F)F (mixture of isomers) [1a, α-carboxynitrobenzyl L-aspartate]",430,–,–,–
"N[C@@H](CC(=O)O)C(=O)OC(C(=O)O)c1cc2c(cc1[N+](=O)[O-])OCO2.O=C(O)C(F)(F)F (stereo partly drawn) [1b, α-carboxynitropiperonyl L-aspartate]",4060,0.87 ms and 0.87 ± 0.04 ms,365,~ 4000 M^−1 cm^−1
